Data set [1] has as its target T1, human M1R (Homo sapiens, UniProt P11229).
T1 sequence (P11229 1-460): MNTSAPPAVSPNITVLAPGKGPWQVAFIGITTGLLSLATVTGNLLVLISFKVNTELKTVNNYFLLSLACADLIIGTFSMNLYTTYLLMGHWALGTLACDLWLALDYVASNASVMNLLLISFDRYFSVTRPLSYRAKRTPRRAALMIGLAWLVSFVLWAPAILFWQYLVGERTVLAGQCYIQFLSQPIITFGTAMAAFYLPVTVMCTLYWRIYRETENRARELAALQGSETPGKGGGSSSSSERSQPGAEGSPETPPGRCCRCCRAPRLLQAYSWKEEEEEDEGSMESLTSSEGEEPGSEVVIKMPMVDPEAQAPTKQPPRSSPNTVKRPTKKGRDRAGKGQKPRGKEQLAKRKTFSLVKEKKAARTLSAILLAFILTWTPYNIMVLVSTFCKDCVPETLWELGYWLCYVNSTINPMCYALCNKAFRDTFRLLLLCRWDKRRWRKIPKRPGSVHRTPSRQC
The following applies: cited from earlier work.

Data set [2] deals with T1, human M1R. The format is binding. The following applies: for Displacement of radioligand at M1Rs at highest concentration: 100 μM.
For data set [3] the following is noted: cited from earlier work.
For data set [4], the target named is T2, human M2R (Homo sapiens, UniProt P08172).
T2 sequence (P08172 1-466): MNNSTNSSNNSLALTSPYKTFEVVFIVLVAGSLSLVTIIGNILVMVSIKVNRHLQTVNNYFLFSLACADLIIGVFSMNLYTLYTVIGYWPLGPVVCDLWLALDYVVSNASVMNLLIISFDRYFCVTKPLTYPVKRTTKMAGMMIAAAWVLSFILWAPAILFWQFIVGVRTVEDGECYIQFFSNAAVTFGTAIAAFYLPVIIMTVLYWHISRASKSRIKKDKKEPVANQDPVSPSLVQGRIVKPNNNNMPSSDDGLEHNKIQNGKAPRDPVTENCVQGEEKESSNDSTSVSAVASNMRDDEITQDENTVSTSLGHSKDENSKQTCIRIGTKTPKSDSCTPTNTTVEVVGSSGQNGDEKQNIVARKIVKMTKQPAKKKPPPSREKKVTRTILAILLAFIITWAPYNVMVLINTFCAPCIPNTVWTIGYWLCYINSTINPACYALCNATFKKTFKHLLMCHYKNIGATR
Kind of data set: M2R cAMP signaling. Type of data set: cell-based.

The next data set deals with T3, human M1Rs (Homo sapiens, UniProt P11229).
T3 sequence (P11229 1-460): T1 sequence (P11229 1-460)
The data set is described as follows: M1R phosphoinositide hydrolysis. Type of data set: cell-based.

For data set [5], the target named is T2, human M2R. The data set is described as follows: M2R β-arrestin recruitment. Type of data set: cell-based. A general note: Recruitment of arrestin is a read-out of receptor activation apart from second messengers.
Data set [6] deals with T2, human M2R. Kind of data set: [3H]scopolamine radioligand competition binding at M2R. The following applies: for Displacement of radioligand at M2Rs at highest concentration: 100 μM; for Displacement of radioligand at M2Rs at highest concentration / Ki: full dose-response competition binding; for Ki: read-out: Ki at M2Rs. In general terms: Displacement assays read how much labelled ligand stays bound in the presence of the test substance.

Data set [7] concerns human M1Rs, M2Rs, M3Rs, M4Rs, and M5Rs. The data set is described as follows: Initial [3H]scopolamine displacement screen at each of the five MR subtypes. Type of data set: binding. The following applies: screened at 1 and 10 μM. The method in brief:
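HEK293 cells (passage <20), lipid-transfected with human M1–M5 receptor cDNA; membranes harvested ~48 h later and stored at -80 °C. […] Filtered on GF/B, washed with ice-cold 50 mM Tris pH 7.4, scintillation counted. Affinities estimated from these two concentrations; N=2.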

For data set [8] the following is noted: cited from earlier work. This is another data set of the same source.
Another data set concerns DAT. The following applies: cited from earlier work.
The subject of the next data set is NET. The following applies: cited from earlier work.
For data set [9] the following is noted: α-PVP confirmed as only stimulant responsible for intoxication; cited from earlier work.
Where [10] appears, read: full dose-response competition binding.

Molecules are shown by their SMILES. “And” between values parts separate entries of the source, which are not always exact repeats. Equal entries are not always repeated. Where two headings read alike, the source gives them in different places.

For the molecule `CNC(C)C(=O)c1ccc(Br)cc1` (stereo not shown) [4-bromomethcathinone, reference compound], the “Affinity at M1Rs (initial experiments)” value at human M1R [1] was “nil affinity”.

As to `CCCCC(C(=O)c1ccc2c(c1)OCO2)N1CCCC1` (stereo not drawn) [MDPHP, 3,4-methylenedioxy-α-pyrrolidinohexiophenone], the “Estimated pKi at M1R” value at human M1R [2] is on record as 5.44. On human M1R [2] (read-out: Estimated Ki at M1Rs, estimated from 1 and 10 μM screens), the inhibition constant (Ki) was 3.63 µM.

Take `CCCCCC(C(=O)c1ccc2c(c1)OCO2)N1CCCC1` (stereo not drawn) [MDPHPP, 3,4-methylenedioxy-α-pyrrolidinoheptaphenone]: the “Estimated pKi at M1R” value at human M1R [2] was 5.22.

Consider `CC(C(=O)c1ccc2c(c1)OCO2)N1CCCC1` (stereo not drawn) [MDPPP, 3,4-methylenedioxy-α-pyrrolidinopropiophenone], for which the “Affinity at M1Rs (initial experiments)” value on human M1R [1] is “nil affinity”.

Turning to `CCCC(C(=O)c1ccc2c(c1)OCO2)N1CCCC1` (stereo not shown) [MDPV, 3,4-methylenedioxypyrovalerone], the “Estimated pKi at M1R” value on human M1R [2] was 5.06. Moreover, in data set [3], the “Effect on mitochondrial activity and cellular membranes” value is given as “not observed”.

Take `O=C1CCCN1CC#CCN1CCCC1` [oxotremorine, reference compound]: the EC50 on human M2R [4] was 0.0288 µM. Further, the “EC80, decrease of forskolin-stimulated cAMP production” value at human M2R [4] (10 μM forskolin) was found to be 0.13 µM. Besides, the “EC80, IP1 production” value on human M1Rs was determined as 0.5 µM. Also, the “EC80, β-arrestin recruitment” value at human M2R [5] (concentration used in antagonist tests) stood at 10 µM.

With `CCC(C(=O)c1ccccc1)N1CCCC1` (stereo not drawn) [α-PBP, α-pyrrolidinobutiophenone], the “Displacement of radioligand at M2Rs at highest concentration” value at human M2R [6] was “less than 50%”. The Ki on human M2R [6] (interpolated) came out at 40 µM. For the same molecule, the “Displacement of 1 nM [3H]scopolamine from each of the MR subtypes” value in data set [7] was < 5%. Also, the “Displacement of radioligand at M1Rs at highest concentration” value on human M1R [2] (setting [10]) is reported as “less than 50%”.

Take `CCCCC(C(=O)c1ccccc1)N1CCCC1` (stereo not drawn) [α-PHP, α-pyrrolidinohexiophenone]: the “Blood concentration, fatal cases” value in [8] (fatal cases, as high as) was ≤ 2860 nM. Besides, in data set [8] (male admitted to hospital after inhaling only α-PHP), the “Blood concentration, non-fatal case” value was 1280 nM. Besides, the “Serum concentration, non-fatal case” value in data set [8] (patient admitted to hospital after taking α-PHP) is 710 nM. Besides, in the data set on DAT, the “Fold higher affinity at DAT than α-PPP” value is listed as 81 fold. In the data set with NET, the “Fold higher affinity at NET than α-PPP” value is reported as 6 fold. The “Fold increase in M2R affinity compared to α-PPP” value on human M2R [6] (ratio of Ki values) is 302 fold. The Ki on human M2R [6] came to 0.251 µM; on human M1R [2] (read-out: Ki at M1Rs, full dose-response competition binding) it was 1.6 µM. Besides, at human M2R [4], the “pKb, inhibition of M2R stimulation by oxotremorine (cAMP)” value is given as 6.92 ±0.03. At human M2R [4] (maximal effect above forskolin alone), the “Functional activity at M2R-cAMP signaling pathway” value is listed as “inverse agonist”. Also, the Kb is 0.12 µM on human M2R [4] (read-out: Kb, inhibition of M2R stimulation by oxotremorine (cAMP)); 1.4 µM and 1.38 µM at human M1Rs (read-out: Kb, inhibition of M1R-IP1 production caused by oxotremorine, EC80 oxotremorine (500 nM)). For the same molecule, the “pKb, inhibition of M1R-IP1 production caused by oxotremorine” value at human M1Rs (EC80 oxotremorine (500 nM)) came to 5.86 ± 0.35. Also, the “Functional activity at M1R-inositol phosphate signaling pathway” value on human M1Rs (maximal effect lower than basal signaling) is recorded as “inverse agonist activity”. The “pKb, inhibition of oxotremorine-stimulated β-arrestin recruitment” value at human M2R [5] (EC80 oxotremorine (10 μM)) is recorded as 6.30 ± 0.12. Besides, the “Functional activity at M2R-β-arrestin recruitment” value on human M2R [5] (relative to basal signaling) is “inverse agonist”. Also, the “Fold increase in M1R affinity from α-PPP” value on human M1R [2] (ratio of Ki values) was 121 fold.

As to `CC(C(=O)c1ccccc1)N1CCCC1` (stereo not drawn) [α-PPP, α-pyrrolidinopropiophenone], the “Displacement of radioligand at M2Rs at highest concentration” value at human M2R [6] was “less than 50%”. Also, the “Affinity at M1Rs (initial experiments)” value at human M1R [1] is recorded as “nil affinity”. In addition, in data set [7], the “Displacement of 1 nM [3H]scopolamine from each of the MR subtypes” value was < 5%. Besides, on human M1R [2] (setting [10]), the “Displacement of radioligand at M1Rs at highest concentration” value was “less than 50%”.

As for `CCCCCCC(C(=O)c1ccccc1)N1CCCC1` (stereo not drawn) [α-PV9, α-pyrrolidinooctanophenone, reference compound], the “Effect on mitochondrial activity and cellular membranes” value in data set [3] was “potently decreased mitochondrial activity and severely damaged cellular membranes”.

Regarding `CCCC(C(=O)c1ccccc1)N1CCCC1` (stereo not drawn) [α-PVP, α-pyrrolidinopentiophenone], the “Serum concentration, non-fatal cases” value in [8] (non-fatal cases, as high as) was ≤ 2600 nM. Moreover, the “Concentration, postmortem cases” value in data set [8] (postmortem cases, as high as) was ≤ 86000 nM. At human M2R [6] (ratio of Ki values), the “Fold increase in M2R affinity compared to α-PBP” value is listed as 49 fold and the “Fold increase in M2R affinity compared to α-PPP” value is 89 fold. For the same molecule, on human M2R [6], the inhibition constant (Ki) stood at 0.824 µM. For the same molecule, in data set [9], the “Patients presenting with tachycardia” value was 80%.

As usually defined, the Ki is the equilibrium dissociation constant of an inhibitor or competing ligand from its target. The term EC50 denotes the midpoint of the concentration-response curve. High values mean lower potency in that assay, low ones higher potency in that assay.

These data come from paper PMC7104417 (ACS chemical neuroscience, 2020).
